In article PMC3561458 (Investigational new drugs, 2011):

How the values were obtained:
[1] = system: patients; conditions: cited from earlier work
[2] = system: patients; conditions: cited from earlier work; remark: listed apart in the source
[3] = system: CDK1; conditions: cited from earlier work
[4] = system: CDK2; conditions: cited from earlier work
[5] = system: CDK4; conditions: cited from earlier work
[6] = system: CDK7; conditions: cited from earlier work
[7] = system: patients; conditions: intravenous; cited from earlier work
[8] = Plasma pharmacokinetics; format: in vivo, human; conditions: across doses
In short: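 The test compound is given orally once daily for 7 days in 2-week cycles (S1). Plasma is sampled in cycle 1 on days 1, 2, 4, 7, 8 and 9, and in cycle 2 on days 1, 4 and 7. Cycle 1 day 1 is sampled from 30 min to 24 h after dosing and day 7 from 30 min to 96 h. Parent and metabolite are measured by validated LC-MS-MS, with calibration ranges of 0.00109–1.09 and 0.00105–1.05 μM respectively.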

[9] = Urinary excretion; format: in vivo, human; conditions: patients at the RP2D in S1
In short: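 Urine is collected only from S1 patients dosed at the recommended phase II dose, with once-daily oral dosing for 7 days in 2-week cycles. Parent compound and metabolite in urine are measured by validated LC-MS-MS, with calibration ranges of 0.217–109 μM for the parent and 0.210–105 μM for the metabolite.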

In the case of `Cc1ncc(-c2ccnc(Nc3ccc(S(C)(=O)=O)cc3)n2)n1C(C)C` [AZD438], the toxicities [1] is listed as “myelotoxicity, GI toxicity, fatigue, skin rash and electrolytes inbalance, with no neurological toxicity”.
In the case of `C[C@]12O[C@H](C[C@]1(O)CO)n1c3ccccc3c3c4c(c5c6ccccc6n2c5c31)CNC4=O` [CEP-701], the “most frequently reported side effects” value [2] is listed as “predominantly GI-related (nausea, diarrhea, anorexia, constipation, and vomiting), and asthenia”, the “patients with stable disease for at least six months” value [2] is listed as “three” and the “patients with stable disease for more than three months” value [2] is listed as “Seven of 30”.
In the case of `CCc1cnn2c(NCc3ccc[n+]([O-])c3)cc(N3CCCC[C@H]3CCO)nc12` [dinaciclib], the toxicities [1] is given as “myelotoxicity, GI toxicity, fatigue, skin rash and electrolytes inbalance, with no neurological toxicity”.
In the case of `CN1CC[C@H](c2c(O)cc(O)c3c(=O)cc(-c4ccccc4Cl)oc23)[C@H](O)C1` [flavopiridol, reference compound], the “inhibition of CDK1” value [3] is listed as “demonstrated inhibition”, the “inhibition of CDK2” value [4] is listed as “demonstrated inhibition” and the “inhibition of CDK4” value [5] is listed as “demonstrated inhibition”. For the same compound, the “inhibition of CDK7” value [6] was “demonstrated inhibition”, the clinical activity [7] was “showed activity in some patients with non-Hodgkin’s lymphoma, renal, prostate, colon, and gastric carcinomas” and the main side effects [7] was “secretory diarrhea, a proinflammatory syndrome associated with hypotension, and hyperglycemia”.
With `Nc1nc2cccc(-c3ccc(CN4CCS(=O)(=O)CC4)cc3)n2n1` [metabolite] the “AUC0-24 of the metabolite relative to parent compound” value [8] was “approximately 30%”, the “Cmax of the metabolite relative to parent compound” value [8] was “approximately 30%” and the “amount excreted in urine” value [9] was 13 % of dose.
In the case of `CC[C@H](CO)Nc1nc(NCc2ccccc2)c2ncn(C(C)C)c2n1` [seliciclib], the toxicities [1] is listed as “myelotoxicity, GI toxicity, fatigue, skin rash and electrolytes inbalance, with no neurological toxicity”.
